Each structure is given as a SMILES string. Activity calls are given as the source filed them. The calls are words filed in the database; no cut-off is given here.

These results are taken from ChEMBL document CHEMBL5712886, “Discovery and Characterization of GSK2801, a Selective Chemical Probe for the Bromodomains BAZ2A and BAZ2B” (J Med Chem, 2016).

Experiment [1] addresses Bromodomain and WD repeat-containing protein 3 (Homo sapiens) (UniProt Q6RI45). Description: Binding affinity to biotinylated BRWD3 bromodomain-2 (unknown origin) expressed in Escherichia coli at 0.2 to 1 uM by Biolayer Interferometric analysis. As to conditions: dose 0.2-1 µM. In outline:
(§1)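 Bromodomains carrying a BirA biotin ligase targeting sequence, coexpressed with BirA in bacteria to give homogeneous in vivo biotin labelling, checked by mass spectrometry. Biotinylated proteins probed by biolayer interferometry with compound at two concentrations, 0.2 and 1.0 μM.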

The target in experiment [2] is Histone acetyltransferase KAT2B (Homo sapiens) (UniProt Q92831). Description: Binding affinity to biotinylated PCAF (unknown origin) expressed in Escherichia coli at 0.2 to 1 uM by Biolayer Interferometric analysis. Conditions: dose 0.2-1 µM. In outline: as §1
On the technique in general: Biolayer interferometry detects binding as a change in optical thickness at a sensor tip.

Experiment [3] addresses Chromatin remodeling regulator CECR2 (Homo sapiens) (UniProt Q9BXF3). Description: Binding affinity to biotinylated CECR2 (unknown origin) expressed in Escherichia coli at 0.2 to 1 uM by Biolayer Interferometric analysis. As to conditions: dose 0.2-1 µM. A digest of the protocol: as §1
Experiment [4] concerns the target Peregrin (Homo sapiens) (UniProt P55201). In words: Binding affinity to biotinylated BRPF1 bromodomain-1 (unknown origin) expressed in Escherichia coli at 0.2 to 1 uM by Biolayer Interferometric analysis. As to conditions: dose 0.2-1 µM. A digest of the protocol: as §1
Experiment [5] has as its target Transcription initiation factor TFIID subunit 1 (Homo sapiens) (UniProt P21675). Description: Binding affinity to biotinylated TAF1 bromodomain-2 (unknown origin) expressed in Escherichia coli at 0.2 to 1 uM by Biolayer Interferometric analysis. As to conditions: dose 0.2-1 µM. A digest of the protocol:
as §1

For experiment [6], the target named is T1, Bromodomain-containing protein 9 (Homo sapiens) (UniProt Q9H8M2).
T1 sequence (whole entry): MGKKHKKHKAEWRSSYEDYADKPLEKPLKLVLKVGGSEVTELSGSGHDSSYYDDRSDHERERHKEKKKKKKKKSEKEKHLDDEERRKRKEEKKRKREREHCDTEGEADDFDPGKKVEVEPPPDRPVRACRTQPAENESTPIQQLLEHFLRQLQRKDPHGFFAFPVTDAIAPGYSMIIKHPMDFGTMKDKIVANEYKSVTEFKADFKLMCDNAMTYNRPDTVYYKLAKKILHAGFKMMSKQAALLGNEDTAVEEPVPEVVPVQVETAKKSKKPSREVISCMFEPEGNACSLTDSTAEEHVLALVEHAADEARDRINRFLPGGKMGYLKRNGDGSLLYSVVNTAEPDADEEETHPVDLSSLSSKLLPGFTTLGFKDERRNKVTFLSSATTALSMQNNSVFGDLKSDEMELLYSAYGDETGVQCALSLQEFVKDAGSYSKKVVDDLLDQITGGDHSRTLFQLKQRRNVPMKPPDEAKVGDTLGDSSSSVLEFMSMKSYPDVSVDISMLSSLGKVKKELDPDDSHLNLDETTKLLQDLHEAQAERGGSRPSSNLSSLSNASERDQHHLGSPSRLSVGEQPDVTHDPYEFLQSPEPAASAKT
Description: Binding affinity to biotinylated C-terminal Avi/His-TEV-fused BRD9 (unknown origin) expressed in Escherichia coli by isothermal titration calorimetric analysis. Background: In ITC the heat of successive injections is recorded.

The target in experiment [7] is Nucleosome-remodeling factor subunit BPTF (Homo sapiens) (UniProt Q12830). In words: Binding affinity to biotinylated FALZ (unknown origin) expressed in Escherichia coli at 0.2 to 1 uM by Biolayer Interferometric analysis. As to conditions: dose 0.2-1 µM. A digest of the protocol: as §1
For experiment [8], the target named is Bromodomain-containing protein 1 (Homo sapiens) (UniProt O95696). In words: Binding affinity to biotinylated BRD1 (unknown origin) expressed in Escherichia coli at 0.2 to 1 uM by Biolayer Interferometric analysis. Conditions: dose 0.2-1 µM. In outline: as §1
The target in experiment [9] is PH-interacting protein (Homo sapiens) (UniProt Q8WWQ0). Description: Binding affinity to biotinylated PHIP (unknown origin) expressed in Escherichia coli at 0.2 to 1 uM by Biolayer Interferometric analysis. Conditions: dose 0.2-1 µM. In outline: as §1
For experiment [10], the target named is Tyrosine-protein kinase BAZ1B (Homo sapiens) (UniProt Q9UIG0). Description: Binding affinity to biotinylated BAZ1B (unknown origin) expressed in Escherichia coli at 0.2 to 1 uM by Biolayer Interferometric analysis. Conditions: dose 0.2-1 µM. A digest of the protocol:
as §1

For experiment [11], the target named is Bromodomain-containing protein 2 (Homo sapiens) (UniProt P25440). Description: Binding affinity to biotinylated BRD2 bromodomain-2 (unknown origin) expressed in Escherichia coli at 0.2 to 1 uM by Biolayer Interferometric analysis. As to conditions: dose 0.2-1 µM. A digest of the protocol:
as §1

In experiment [12] the target is Protein polybromo-1 (Homo sapiens) (UniProt Q86U86). Description: Binding affinity to biotinylated PB1 bromodomain-4 (unknown origin) expressed in Escherichia coli at 0.2 to 1 uM by Biolayer Interferometric analysis. As to conditions: dose 0.2-1 µM. A digest of the protocol: as §1
Chain of Protein polybromo-1 (Homo sapiens) (Q86U86 whole entry): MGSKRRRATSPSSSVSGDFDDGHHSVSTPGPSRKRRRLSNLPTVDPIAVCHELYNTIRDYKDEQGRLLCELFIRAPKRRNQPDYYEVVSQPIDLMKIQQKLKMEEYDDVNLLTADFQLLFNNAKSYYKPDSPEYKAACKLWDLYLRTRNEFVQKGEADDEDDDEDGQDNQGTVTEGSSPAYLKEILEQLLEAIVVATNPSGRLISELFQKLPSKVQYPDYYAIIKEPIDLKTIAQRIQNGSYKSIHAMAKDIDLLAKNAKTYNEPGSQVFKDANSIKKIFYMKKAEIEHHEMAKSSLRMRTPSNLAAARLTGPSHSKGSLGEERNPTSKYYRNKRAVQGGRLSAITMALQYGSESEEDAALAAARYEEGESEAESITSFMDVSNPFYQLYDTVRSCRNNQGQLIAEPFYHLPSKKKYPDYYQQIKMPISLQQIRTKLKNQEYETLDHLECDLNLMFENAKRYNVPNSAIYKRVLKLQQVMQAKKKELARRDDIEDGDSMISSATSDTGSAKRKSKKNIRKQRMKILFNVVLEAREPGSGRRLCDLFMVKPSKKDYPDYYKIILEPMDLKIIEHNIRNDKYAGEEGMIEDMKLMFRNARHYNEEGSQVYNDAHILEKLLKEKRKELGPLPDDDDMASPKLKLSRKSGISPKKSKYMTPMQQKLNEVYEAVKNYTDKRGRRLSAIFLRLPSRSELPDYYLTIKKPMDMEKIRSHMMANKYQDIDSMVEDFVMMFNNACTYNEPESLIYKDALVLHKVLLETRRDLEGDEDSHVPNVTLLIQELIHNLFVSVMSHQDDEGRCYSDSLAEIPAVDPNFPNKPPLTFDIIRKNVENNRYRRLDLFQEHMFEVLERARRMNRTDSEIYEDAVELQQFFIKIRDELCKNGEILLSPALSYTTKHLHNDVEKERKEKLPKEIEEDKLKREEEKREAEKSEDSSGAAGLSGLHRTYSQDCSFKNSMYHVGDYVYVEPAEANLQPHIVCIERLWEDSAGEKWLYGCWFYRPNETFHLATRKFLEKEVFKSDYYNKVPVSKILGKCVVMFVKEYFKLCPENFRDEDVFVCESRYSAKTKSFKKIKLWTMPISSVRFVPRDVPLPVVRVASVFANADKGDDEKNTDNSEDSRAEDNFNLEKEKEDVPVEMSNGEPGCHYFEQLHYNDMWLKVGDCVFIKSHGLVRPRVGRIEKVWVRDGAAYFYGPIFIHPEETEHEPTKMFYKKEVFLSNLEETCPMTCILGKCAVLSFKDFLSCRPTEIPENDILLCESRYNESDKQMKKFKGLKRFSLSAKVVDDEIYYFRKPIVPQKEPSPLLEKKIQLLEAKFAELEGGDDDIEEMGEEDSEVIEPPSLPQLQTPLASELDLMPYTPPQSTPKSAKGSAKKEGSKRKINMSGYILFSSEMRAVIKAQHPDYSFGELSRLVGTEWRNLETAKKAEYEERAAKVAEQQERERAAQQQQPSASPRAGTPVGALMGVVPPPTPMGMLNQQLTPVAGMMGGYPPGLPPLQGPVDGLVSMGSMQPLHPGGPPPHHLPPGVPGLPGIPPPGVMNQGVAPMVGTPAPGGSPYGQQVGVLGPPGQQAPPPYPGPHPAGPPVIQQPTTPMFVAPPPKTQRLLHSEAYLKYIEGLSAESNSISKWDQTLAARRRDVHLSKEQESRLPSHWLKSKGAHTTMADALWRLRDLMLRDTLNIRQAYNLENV
The target of experiment [13] is Nuclear body protein SP140 (Homo sapiens) (UniProt Q13342). In words: Binding affinity to biotinylated SP140 (unknown origin) expressed in Escherichia coli at 0.2 to 1 uM by Biolayer Interferometric analysis. As to conditions: dose 0.2-1 µM. In outline:
as §1

The target of experiment [14] is Transcription intermediary factor 1-beta (Homo sapiens) (UniProt Q13263). Description: Binding affinity to biotinylated TRIM28 (unknown origin) expressed in Escherichia coli at 0.2 to 1 uM by Biolayer Interferometric analysis. As to conditions: dose 0.2-1 µM. A digest of the protocol:
as §1

For experiment [15], the target named is Transcription intermediary factor 1-alpha (Homo sapiens) (UniProt O15164). In words: Binding affinity to biotinylated TIF1 bromodomain-1 (unknown origin) expressed in Escherichia coli at 0.2 to 1 uM by Biolayer Interferometric analysis. Conditions: dose 0.2-1 µM. A digest of the protocol: as §1
In experiment [16] the target is Bromodomain adjacent to zinc finger domain protein 2B (Homo sapiens) (UniProt Q9UIF8). In words: Binding affinity to BAZ2B in human HuT78 cell extract up to 50 uM using GSK2801 affinity matrix by chemoproteomic competition binding assay. The format is cell-free.
Experiment [17] deals with SWI/SNF-related matrix-associated actin-dependent regulator of chromatin subfamily A member 2 (Homo sapiens, UniProt P51531). Description: Binding affinity to SMARCA2 in human HuT78 cell extract using GSK2801 affinity matrix by chemoproteomic competition binding assay. It is filed as cell-free.
In experiment [18] the target is SWI/SNF-related matrix-associated actin-dependent regulator of chromatin subfamily A member 4 (Homo sapiens, UniProt P51532). In words: Binding affinity to SMARCA4 in human HUT78 cell extract using GSK2801 affinity matrix by chemoproteomic competition binding assay. It is filed as cell-free.
In experiment [19] the target is Bromodomain adjacent to zinc finger domain protein 2A (Homo sapiens) (UniProt Q9UIF9). Description: Binding affinity to BAZ2A in human HuT78 cell extract up to 50 uM using GSK2801 affinity matrix by chemoproteomic competition binding assay. The format is cell-free.
In experiment [20] the target is Transcription initiation factor TFIID subunit 1-like (Homo sapiens) (UniProt Q8IZX4). Description: Binding affinity to biotinylated TAF1L bromodomain-2 (unknown origin) expressed in Escherichia coli at 0.2 to 1 uM by Biolayer Interferometric analysis. As to conditions: dose 0.2-1 µM. In outline:
as §1

Chain of Transcription intermediary factor 1-beta (Homo sapiens) (Q13263 whole entry): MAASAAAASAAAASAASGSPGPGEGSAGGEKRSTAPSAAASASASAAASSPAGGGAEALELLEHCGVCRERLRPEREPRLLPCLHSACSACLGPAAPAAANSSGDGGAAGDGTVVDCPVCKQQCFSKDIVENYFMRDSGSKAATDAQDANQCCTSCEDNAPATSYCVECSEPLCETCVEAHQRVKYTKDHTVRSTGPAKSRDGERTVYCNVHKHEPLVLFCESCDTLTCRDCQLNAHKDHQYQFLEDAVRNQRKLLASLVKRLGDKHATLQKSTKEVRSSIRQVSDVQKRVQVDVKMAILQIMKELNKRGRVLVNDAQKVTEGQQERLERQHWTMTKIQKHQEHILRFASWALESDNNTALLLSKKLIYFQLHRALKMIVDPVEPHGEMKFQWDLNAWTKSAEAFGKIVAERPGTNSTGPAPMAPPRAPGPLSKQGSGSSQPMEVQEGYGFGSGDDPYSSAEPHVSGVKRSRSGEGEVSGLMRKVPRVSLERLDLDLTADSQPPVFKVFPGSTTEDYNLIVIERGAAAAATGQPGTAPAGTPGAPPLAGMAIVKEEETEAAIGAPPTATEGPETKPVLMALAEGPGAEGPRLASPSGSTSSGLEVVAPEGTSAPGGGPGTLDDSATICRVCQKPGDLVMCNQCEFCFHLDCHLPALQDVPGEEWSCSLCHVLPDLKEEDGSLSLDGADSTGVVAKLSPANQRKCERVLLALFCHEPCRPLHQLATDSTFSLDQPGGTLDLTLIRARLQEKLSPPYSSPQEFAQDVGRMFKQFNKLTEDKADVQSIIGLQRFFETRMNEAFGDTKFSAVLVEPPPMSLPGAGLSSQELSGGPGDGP
Chain of Bromodomain and WD repeat-containing protein 3 (Homo sapiens) (Q6RI45 whole entry): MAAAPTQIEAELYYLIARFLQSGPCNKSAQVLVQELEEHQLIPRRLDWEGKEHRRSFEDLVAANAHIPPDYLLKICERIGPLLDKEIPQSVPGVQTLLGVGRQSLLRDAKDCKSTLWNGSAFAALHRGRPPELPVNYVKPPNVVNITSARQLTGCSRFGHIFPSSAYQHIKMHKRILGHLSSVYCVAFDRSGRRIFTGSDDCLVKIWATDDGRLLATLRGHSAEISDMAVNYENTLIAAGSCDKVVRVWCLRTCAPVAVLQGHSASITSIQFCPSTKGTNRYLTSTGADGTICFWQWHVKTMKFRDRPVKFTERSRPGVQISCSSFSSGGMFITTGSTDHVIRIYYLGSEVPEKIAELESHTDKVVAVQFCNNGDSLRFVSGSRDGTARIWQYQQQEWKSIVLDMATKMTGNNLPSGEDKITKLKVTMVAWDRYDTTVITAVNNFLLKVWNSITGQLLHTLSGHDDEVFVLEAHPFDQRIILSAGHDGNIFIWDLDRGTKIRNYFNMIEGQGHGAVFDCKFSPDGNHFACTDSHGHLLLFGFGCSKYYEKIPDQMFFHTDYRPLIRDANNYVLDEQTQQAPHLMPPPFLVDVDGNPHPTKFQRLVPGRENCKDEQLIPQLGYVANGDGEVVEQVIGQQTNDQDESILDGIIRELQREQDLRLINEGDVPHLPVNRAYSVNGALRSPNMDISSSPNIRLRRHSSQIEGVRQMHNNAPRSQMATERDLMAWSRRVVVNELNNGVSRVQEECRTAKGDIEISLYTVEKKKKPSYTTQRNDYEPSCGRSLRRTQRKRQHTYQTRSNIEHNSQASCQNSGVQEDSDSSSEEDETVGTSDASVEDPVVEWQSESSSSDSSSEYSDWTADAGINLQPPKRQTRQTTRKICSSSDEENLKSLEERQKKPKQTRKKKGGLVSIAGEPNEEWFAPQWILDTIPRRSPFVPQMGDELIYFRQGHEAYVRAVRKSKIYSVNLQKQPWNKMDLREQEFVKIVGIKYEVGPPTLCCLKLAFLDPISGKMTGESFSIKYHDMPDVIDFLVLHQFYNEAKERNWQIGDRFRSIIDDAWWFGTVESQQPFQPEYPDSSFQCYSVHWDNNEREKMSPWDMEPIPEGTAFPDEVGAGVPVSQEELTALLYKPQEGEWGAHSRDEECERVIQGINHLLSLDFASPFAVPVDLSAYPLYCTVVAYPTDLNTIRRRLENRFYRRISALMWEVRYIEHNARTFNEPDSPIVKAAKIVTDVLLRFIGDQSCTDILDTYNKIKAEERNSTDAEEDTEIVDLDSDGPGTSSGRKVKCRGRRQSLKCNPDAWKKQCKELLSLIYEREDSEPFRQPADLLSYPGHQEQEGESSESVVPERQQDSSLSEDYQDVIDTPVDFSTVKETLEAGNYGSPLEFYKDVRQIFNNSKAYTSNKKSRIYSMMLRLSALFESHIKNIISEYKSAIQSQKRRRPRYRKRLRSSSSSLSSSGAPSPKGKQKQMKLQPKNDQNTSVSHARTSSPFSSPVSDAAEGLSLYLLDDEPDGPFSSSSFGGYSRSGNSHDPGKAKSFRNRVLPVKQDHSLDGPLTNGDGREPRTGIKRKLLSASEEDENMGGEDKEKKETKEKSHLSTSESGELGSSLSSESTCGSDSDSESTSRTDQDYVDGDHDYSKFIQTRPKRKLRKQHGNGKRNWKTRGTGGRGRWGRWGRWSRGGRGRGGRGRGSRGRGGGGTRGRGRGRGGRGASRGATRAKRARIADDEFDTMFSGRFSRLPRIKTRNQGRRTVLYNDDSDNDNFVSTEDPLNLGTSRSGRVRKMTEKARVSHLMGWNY
Chain of Bromodomain-containing protein 2 (Homo sapiens) (P25440 whole entry, looked up): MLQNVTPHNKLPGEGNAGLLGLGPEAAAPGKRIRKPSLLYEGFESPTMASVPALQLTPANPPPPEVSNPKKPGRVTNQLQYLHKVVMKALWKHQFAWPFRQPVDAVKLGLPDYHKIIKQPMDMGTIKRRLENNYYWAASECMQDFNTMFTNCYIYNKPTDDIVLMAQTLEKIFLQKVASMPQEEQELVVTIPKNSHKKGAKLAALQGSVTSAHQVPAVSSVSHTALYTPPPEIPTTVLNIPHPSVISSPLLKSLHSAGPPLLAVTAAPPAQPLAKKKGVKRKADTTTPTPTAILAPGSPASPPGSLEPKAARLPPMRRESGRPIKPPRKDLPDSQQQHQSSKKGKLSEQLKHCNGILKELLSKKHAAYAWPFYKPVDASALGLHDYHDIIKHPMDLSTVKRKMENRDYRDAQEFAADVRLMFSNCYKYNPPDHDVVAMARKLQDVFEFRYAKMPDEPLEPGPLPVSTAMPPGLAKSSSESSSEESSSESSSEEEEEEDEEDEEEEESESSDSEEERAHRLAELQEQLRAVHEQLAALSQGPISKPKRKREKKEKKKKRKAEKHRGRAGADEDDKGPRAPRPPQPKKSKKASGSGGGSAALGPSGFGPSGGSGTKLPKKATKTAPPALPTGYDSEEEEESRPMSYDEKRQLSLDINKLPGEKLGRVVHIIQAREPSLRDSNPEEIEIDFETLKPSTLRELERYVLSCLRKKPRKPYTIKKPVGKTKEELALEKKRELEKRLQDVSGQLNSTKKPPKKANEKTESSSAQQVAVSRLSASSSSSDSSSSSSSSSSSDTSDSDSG

Regarding `CCCOc1ccn2c(C(C)=O)cc(-c3ccccc3S(C)(=O)=O)c2c1`, the result in experiment [1], in experiment [2], in experiment [3], in [4], in experiment [5] and in experiment [7] was inactive. Further, the outcome in experiment [8], in [9], in [10], in [11], in experiment [12] and in [13] was inactive. The outcome in experiment [14] and in experiment [15] was inactive. Moreover, in experiment [6], the Kb was 0.826 10^6/M.
In general, Kd refers to the constant that tells how readily two partners part at equilibrium. Low readings indicate tighter binding, high ones weaker binding. Consider `CCCOc1ccn2c(C(C)=O)cc(-c3cccc(OC)c3)c2c1`, for which the result in experiment [16], in [1], in experiment [2], in experiment [3], in [4] and in experiment [5] was inactive. Besides, the result in [7], in experiment [8], in experiment [9], in experiment [10], in experiment [11] and in experiment [12] was inactive. The result in [13], in [14], in [15], in [19] and in experiment [20] was inactive. For the same compound, the Kd in experiment [17] and in experiment [18] was 15.8 µM throughout.
